Measured values as given in ChEMBL document CHEMBL1828580, “Tertiary amides with a five-membered heteroaromatic ring as new probes for the translocator protein” (Eur J Med Chem, 2011).
The source made the active and inactive calls. No cut-off for these calls is given here.

Tests used:
[1] = biological target: Translocator protein (Rattus norvegicus, UniProt P16257); experiment: Displacement of [3H]PK11195 from TSPO receptor in rat kidney membranes; assay type: cell membranes, Membrane
[2] = Antiproliferative activity against human U87MG cells assessed as cell viability at 1000 times Ki after 24 hrs by MTS assay relative to untreated control; assay type: functional, U-87MG ATCC
Outline: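 U87MG cells grown in RPMI with 10% FBS, glutamine, antibiotics and non-essential amino acids at 37 °C. […] MTS colorimetric read-out, expressed as % of DMSO-treated control (100%). Triplicate wells, 3 experiments, mean ± SEM.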

[3] = species: Rattus norvegicus; experiment: Displacement of [3H]Ro15-1788 from CBR in rat cerebral cortex at 10 uM; assay type: tissue-based
Outline: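 Rat cerebral cortex membranes were washed free of endogenous GABA, then incubated with 0.4 nM [3H]Ro15-1788 for 90 min at 0 °C in 50 mM Tris-citrate pH 7.4. Compound was present at 10 μM and the result given as % inhibition of binding.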

[4] = system: U-87MG ATCC; experiment: Antiproliferative activity against human U87MG cells assessed as reduction in cell viability at 30 times Ki after 24 hrs by trypan blue exclusion assay
[5] = system: U-87MG ATCC; experiment: Antiproliferative activity against human U87MG cells assessed as reduction in cell viability at 30 times Ki after 48 hrs by trypan blue exclusion assay
[6] = system: U-87 MG; experiment: Induction of mitochondrial membrane depolarization in human U87MG cells assessed as increase in JC-1 monomer formation at 30 times Ki after 12 to 48 hrs by flow cytometric analysis; assay type: functional, cell-based; settings: U-87MG ATCC
Outline: (§1)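 U87MG cells were exposed to compound at 30 times Ki, or to DMSO control, for 12, 24 or 48 h, with CCCP as positive control in each experiment. Collected cells were stained with JC-1 for 30 min at room temperature in the dark, then analysed by flow cytometry: aggregates in FL2, monomers in FL1, gated on forward/side scatter. Read-out was % of cells in the lower-right (depolarized) quadrant; three independent experiments.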

[7] = system: U-87 MG; experiment: Induction of mitochondrial membrane depolarization in human U87MG cells assessed as change in membrane potential at 30 times Ki after 48 hrs by flow cytometric analysis; assay type: functional, U-87MG ATCC; outline: as §1
[8] = system: U-87MG ATCC; experiment: Antiproliferative activity against human U87MG cells assessed as reduction in cell viability at 30 times Ki after 72 hrs by trypan blue exclusion assay
[9] = system: U-87MG ATCC; experiment: Antiproliferative activity against human U87MG cells assessed as reduction in cell viability at 150 times Ki after 24 hrs by trypan blue exclusion assay

Chain of Translocator protein (P16257 whole entry, looked up): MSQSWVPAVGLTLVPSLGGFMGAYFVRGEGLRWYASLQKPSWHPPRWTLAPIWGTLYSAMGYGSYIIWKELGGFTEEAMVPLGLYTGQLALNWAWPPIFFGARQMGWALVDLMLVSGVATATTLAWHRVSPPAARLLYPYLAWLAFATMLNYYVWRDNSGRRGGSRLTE

SMILES	Ki [1] [nM]	further results
CCCCN(CCCC)C(=O)Cc1nc(-c2ccc(Cl)cc2)no1	267	
CCCCN(CCCC)C(=O)c1coc(-c2ccccc2)n1	3460	
CCCCCN(CCCCC)C(=O)Cc1coc(-c2ccc(Cl)cc2)n1	45	Activity [2]: 72.6%
CCCCCN(CCCCC)C(=O)Cc1nc(-c2ccc(Cl)cc2)no1	152	
CCCCCN(CCCCC)C(=O)c1cc(-c2ccccc2)on1	382	
CCCN(CCC)C(=O)c1cc(-c2ccccc2)on1	> 10000	
CCCCN(CCCC)C(=O)Cc1coc(-c2ccccc2)n1	346	inhibition [3]: < 25%
CCCCN(C)C(=O)c1nc(-c2ccccc2)no1	> 10000	
CCCN(CCC)C(=O)Cc1nc(-c2ccccc2)no1	4340	
CCCCCCN(CCCCCC)C(=O)c1cc(-c2ccccc2)on1	5800	
CCCCN(CCCC)C(=O)Cc1coc(-c2ccc(F)cc2)n1	88	
CCCCCCN(CCCCCC)C(=O)Cc1coc(-c2ccc(C)cc2)n1	877	
CCCCCN(CCCCC)C(=O)c1nc(-c2ccccc2)no1	914	
CCCN(CCC)C(=O)Cc1coc(-c2ccccc2)n1	1700	inhibition [3]: < 25%
CCCCN(CCCC)C(=O)c1cc(-c2ccccc2)on1	620	
CCCCCCN(CCCCCC)C(=O)c1cc(-c2ccc(Cl)cc2)on1	> 10000	
CCCN(CCC)C(=O)Cc1coc(-c2ccc(Cl)cc2)n1	942	
CCCCCCN(CCCCCC)C(=O)Cc1coc(-c2ccc(F)cc2)n1	157	
CCCN(CCC)C(=O)Cc1nc(-c2ccc(Cl)cc2)no1	3400	
CCCN(CCC)C(=O)Cc1coc(-c2ccc(F)cc2)n1	1630	
CCCCN(CCCC)C(=O)C(=O)c1c(-c2ccc(Cl)cc2)[nH]c2ccc(Cl)cc12		Activity [2]: 76%
CCCCCCN(CCCCCC)C(=O)Cc1coc(-c2ccccc2)n1	151	inhibition [3]: < 25%
CCCCCCN(CCCCCC)C(=O)Cc1nc(-c2ccccc2)no1	1100	
CCCCN(CCCC)C(=O)Cc1coc(-c2ccc(C)cc2)n1	487	
CCCCN(CCCC)C(=O)Cc1nc(-c2ccccc2)no1	489	
CCCCCN(CCCCC)C(=O)Cc1cc(-c2ccccc2)no1	257	

SMILES	Ki [1] [nM]	further results
CCCCCN(CCCCC)C(=O)c1cc(-c2ccccc2)no1	379	
CCCN(CCC)C(=O)c1cc(-c2ccc(Cl)cc2)on1	> 10000	
CCCCN(C)C(=O)c1coc(-c2ccccc2)n1	> 10000	
CCCN(CCC)C(=O)c1cc(-c2ccccc2)no1	> 10000	
CCCCCN(CCCCC)C(=O)c1coc(-c2ccccc2)n1	613	
CCN(CC)C(=O)c1coc(-c2ccccc2)n1	> 10000	
CCCCCN(CCCCC)C(=O)Cc1nc(-c2ccccc2)no1	133	
CCN(Cc1ccccc1)C(=O)c1coc(-c2ccccc2)n1	5490	
CCCCCCN(CCCCCC)C(=O)Cc1coc(-c2ccc(Cl)cc2)n1	704	
CCCCCN(CCCCC)C(=O)Cc1coc(-c2ccc(F)cc2)n1	11	Activity [2]: 98%
CCCCCCN(CCCCCC)C(=O)c1nc(-c2ccccc2)no1	4190	
CCCCCCN(CCCCCC)C(=O)c1cc(-c2ccc(C)cc2)no1	2700	
CCCCCN(CCCCC)C(=O)Cc1coc(-c2ccc(C)cc2)n1	68	Activity [2]: 5.3%
CCCN(CCC)C(=O)Cc1coc(-c2ccc(C)cc2)n1	2200	
CCCCN(CCCC)C(=O)c1nc(-c2ccccc2)no1	772	
CCCCCCN(CCCCCC)C(=O)Cc1nc(-c2ccc(Cl)cc2)no1	3200	
CCCN(CCC)C(=O)c1coc(-c2ccccc2)n1	> 10000	
CCCCCN(CCCCC)C(=O)Cc1cc(-c2ccccc2)on1	51	Activity [2]: 24.8%
CCN(Cc1ccccc1)C(=O)c1nc(-c2ccccc2)no1	4870	
CCCCN(CCCC)C(=O)c1cc(-c2ccccc2)no1	651	
CCCCN(CCCC)C(=O)Cc1coc(-c2ccc(Cl)cc2)n1	177	
CCCCCCN(CCCCCC)C(=O)c1coc(-c2ccccc2)n1	4600	
CCCCCN(CCCCC)C(=O)Cc1coc(-c2ccccc2)n1	32	Activity [4]: Active; Activity [5]: Active; Activity [6]: Active; inhibition [3]: < 25%; Activity [7]: 24%; Activity [8]: Active; Activity [9]: Active; Activity [2]: 9.3%
CCCCCCN(CCCCCC)C(=O)c1cc(-c2ccccc2)no1	7000	
CCN(CC)C(=O)c1nc(-c2ccccc2)no1	> 10000	
CCCN(CCC)C(=O)c1nc(-c2ccccc2)no1	> 10000	
